Experimental data taken from ChEMBL document CHEMBL4811241, “Revisiting Pyrazolo[3,4-d]pyrimidine Nucleosides as Anti-Trypanosoma cruzi and Antileishmanial Agents” (J Med Chem, 2021).
pIC50: −log10 of the molar value.

Columns and labels:
Leishmania infantum = test: Antileishmanial activity against amastigote form of Leishmania infantum MHOM/MA(BE)/67 infected in Swiss mouse peritoneal macrophages assessed as reduction in parasite growth treated at 2 hrs post-infection and measured after 5 days by Giemsa staining based microscopic analysis; format: functional, organism-based; settings: MHOM/MA(BE)/67, Peritoneal macrophage
How it was run: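 Swiss mouse peritoneal macrophages, harvested after 2-day potato-starch stimulation, infected 48 h after plating; compounds added 2 h post-infection.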

[1] = Cytotoxicity against Swiss mouse peritoneal macrophages assessed as cell detachment, lysis and granulation measured after 5 days by microscopic analysis; format: cell-based, Peritoneal macrophage; settings: time 5 day
How it was run: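 Scored within the Leishmania macrophage assay over 5 days: detachment, lysis and granulation judged semi-quantitatively by microscopy across at least 500 cells. CC50 derived from % reduction in normal cells versus untreated wells.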

Trypanosoma cruzi = test: Antitrypanosomal activity against nifurtimox-sensitive Trypanosoma cruzi Tulahuen CL2 infected in human MRC-5 SV2 cells assessed as inhibition of parasite growth measured after 7 days by spectrophotometric analysis; format: functional, organism-based; settings: Tulahuen CL2, MRC-5 SV2, 168 h
[2] = Cytotoxicity against human MRC-5 SV2 cells assessed as reduction in cell growth measured after 3 days by resazurin dye based fluorometric analysis; settings: time 3 day
[3] = Selectivity index, ratio of CC50 for human MRC-5 SV2 cells to IC50 for antitrypanosomal activity against nifurtimox-sensitive Trypanosoma cruzi Tulahuen CL2 infected in human MRC-5 SV2 cells; format: toxicity, cell-based; settings: read-out: Ratio CC50/IC50
How it was run: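 Ratio of MRC-5SV2 CC50 (3-day resazurin assay) to IC50 against T. cruzi amastigotes in MRC-5SV2 cells (7-day CPRG assay).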

With Nc1ncnc2c1cnn2[C@@H]1O[C@H](CO)[C@@H](F)[C@H]1O the pIC50 (Leishmania infantum) was < 4.19, the CC50 at 120 h [1] was > 64 µM and the pIC50 (Trypanosoma cruzi) was < 4.19. The CC50 at 72 h [2] was > 64 µM.
For CCCCCCCCCCCCCCCCOP(=O)([O-])OCC[N+](C)(C)C [MILTEFOSINE], the pIC50 (Leishmania infantum) was 5.13.
With Nc1ncnc2c1c(N1CCCC1)nn2[C@@H]1O[C@H](CO)[C@@H](O)[C@H]1O the pIC50 (Leishmania infantum) was < 4.19, the CC50 at 120 h [1] was > 64 µM and the pIC50 (Trypanosoma cruzi) was < 4.19. The CC50 at 72 h [2] was > 64 µM.
In the case of Nc1ncnc2c1c(-c1ccc(Cl)c(F)c1)nn2[C@@H]1O[C@H](CO)[C@@H](O)[C@H]1O, the pIC50 (Leishmania infantum) was < 4.19, the selectivity ratio [3] was > 54 and the CC50 at 120 h [1] was > 64 µM. For the same compound, the pIC50 (Trypanosoma cruzi) was 5.92 and the CC50 at 72 h [2] was > 64 µM.
With CNC(=O)c1nn([C@@H]2O[C@H](CO)[C@@H](O)[C@H]2O)c2ncnc(N)c12 the pIC50 (Leishmania infantum) was < 4.19, the selectivity ratio [3] was 16 and the CC50 at 120 h [1] was > 64 µM. For the same compound, the pIC50 (Trypanosoma cruzi) was 5.40 and the CC50 at 72 h [2] was > 64 µM.
With COc1cc(-c2nn([C@@H]3O[C@H](CO)[C@@H](O)[C@H]3O)c3ncnc(N)c23)ccc1Cl the pIC50 (Leishmania infantum) was < 4.19, the selectivity ratio [3] was > 56 and the CC50 at 120 h [1] was > 64 µM. The pIC50 (Trypanosoma cruzi) was 5.94 and the CC50 at 72 h [2] was > 64 µM.
For Oc1ncnc2[nH]nc(Br)c12, the pIC50 (Leishmania infantum) was < 4.19, the CC50 at 120 h [1] was > 64 µM and the pIC50 (Trypanosoma cruzi) was < 4.19. For the same compound, the CC50 at 72 h [2] was > 64 µM.
In the case of COc1ccc(-c2nn([C@@H]3O[C@H](CO)[C@@H](O)[C@H]3O)c3ncnc(N)c23)cc1, the pIC50 (Leishmania infantum) was < 4.19, the selectivity ratio [3] was > 4 and the CC50 at 120 h [1] was > 64 µM. For the same compound, the pIC50 (Trypanosoma cruzi) was 4.74 and the CC50 at 72 h [2] was > 64 µM.
For Nc1ncnc2c1c(Oc1ccc(Cl)cc1)nn2[C@@H]1O[C@H](CO)[C@@H](O)[C@H]1O, the pIC50 (Leishmania infantum) was < 4.19, the CC50 at 120 h [1] was > 64 µM and the pIC50 (Trypanosoma cruzi) was < 4.19. The CC50 at 72 h [2] was > 64 µM.
In the case of Nc1ncnc2c1c(-c1ccc(F)cc1)nn2[C@@H]1O[C@H](CO)[C@@H](O)[C@H]1O, the pIC50 (Leishmania infantum) was < 4.19, the selectivity ratio [3] was > 19 and the CC50 at 120 h [1] was > 64 µM. The pIC50 (Trypanosoma cruzi) was 5.47 and the CC50 at 72 h [2] was > 64 µM.
For N#Cc1cc(-c2ccc(-c3nn([C@@H]4O[C@H](CO)[C@@H](O)[C@H]4O)c4ncnc(N)c34)cc2C#N)ccc1Cl, the pIC50 (Leishmania infantum) was < 4.19, the CC50 at 120 h [1] was > 64 µM and the pIC50 (Trypanosoma cruzi) was < 4.19. For the same compound, the CC50 at 72 h [2] was > 64 µM.
With Nc1ncnc2c1c(CN1CCOCC1)nn2[C@@H]1O[C@H](CO)[C@@H](O)[C@H]1O the pIC50 (Leishmania infantum) was < 4.19, the CC50 at 120 h [1] was > 64 µM and the pIC50 (Trypanosoma cruzi) was < 4.19. The CC50 at 72 h [2] was > 64 µM.
With N#Cc1ccc(-c2nn([C@@H]3O[C@H](CO)[C@@H](O)[C@H]3O)c3ncnc(N)c23)cc1 the pIC50 (Leishmania infantum) was < 4.19, the selectivity ratio [3] was > 2 and the CC50 at 120 h [1] was > 64 µM. For the same compound, the pIC50 (Trypanosoma cruzi) was 4.49 and the CC50 at 72 h [2] was > 64 µM.
With Nc1ncnc2c1c(-c1cc(F)c(Cl)c(F)c1)nn2[C@@H]1O[C@H](CO)[C@@H](O)[C@H]1O the pIC50 (Leishmania infantum) was < 4.19, the selectivity ratio [3] was > 17 and the CC50 at 120 h [1] was > 64 µM. The pIC50 (Trypanosoma cruzi) was 5.88 and the CC50 at 72 h [2] was > 64 µM.
With Nc1ncnc2c1c(-c1nnn[nH]1)nn2[C@@H]1O[C@H](CO)[C@@H](O)[C@H]1O the pIC50 (Leishmania infantum) was < 4.19, the CC50 at 120 h [1] was > 64 µM and the pIC50 (Trypanosoma cruzi) was < 4.19. The CC50 at 72 h [2] was > 64 µM.
With O=c1[nH]cnc2c1c(Br)nn2[C@@H]1O[C@H](CO)[C@@H](F)[C@H]1O the pIC50 (Leishmania infantum) was < 4.19, the CC50 at 120 h [1] was > 64 µM and the pIC50 (Trypanosoma cruzi) was < 4.19. The CC50 at 72 h [2] was > 64 µM.
In the case of Nc1ncnc2c1c(CCc1ccccc1)nn2[C@@H]1O[C@H](CO)[C@@H](O)[C@H]1O, the pIC50 (Leishmania infantum) was < 4.19, the selectivity ratio [3] was > 1 and the CC50 at 120 h [1] was > 64 µM. The pIC50 (Trypanosoma cruzi) was 4.28 and the CC50 at 72 h [2] was > 64 µM.
In the case of Nc1ncnc2c1c(C(=O)NCc1ccccc1)nn2[C@@H]1O[C@H](CO)[C@@H](O)[C@H]1O, the pIC50 (Leishmania infantum) was < 4.19, the CC50 at 120 h [1] was > 64 µM and the pIC50 (Trypanosoma cruzi) was < 4.19. For the same compound, the CC50 at 72 h [2] was > 64 µM.
For Nc1ncnc2c1c(C(F)(F)F)nn2[C@@H]1O[C@H](CO)[C@@H](O)[C@H]1O, the pIC50 (Leishmania infantum) was < 4.19, the selectivity ratio [3] was < 1 and the CC50 at 120 h [1] was > 64 µM. It also gave a pIC50 (Trypanosoma cruzi) of 4.57 and a CC50 at 72 h [2] of 13.3 µM.
With CC(C)c1nn([C@@H]2O[C@H](CO)[C@@H](O)[C@H]2O)c2ncnc(N)c12 the pIC50 (Leishmania infantum) was < 4.19, the selectivity ratio [3] was < 1 and the CC50 at 120 h [1] was > 64 µM. For the same compound, the pIC50 (Trypanosoma cruzi) was < 4.19 and the CC50 at 72 h [2] was 10.6 µM.
In the case of Cc1cc(Cl)ccc1-c1nn([C@@H]2O[C@H](CO)[C@@H](O)[C@H]2O)c2ncnc(N)c12, the pIC50 (Leishmania infantum) was < 4.19, the selectivity ratio [3] was > 17 and the CC50 at 120 h [1] was > 64 µM. For the same compound, the pIC50 (Trypanosoma cruzi) was 5.42 and the CC50 at 72 h [2] was > 64 µM.
For Nc1ncnc2c1c(-c1ccc(Cl)s1)nn2[C@@H]1O[C@H](CO)[C@@H](O)[C@H]1O, the pIC50 (Leishmania infantum) was < 4.19, the selectivity ratio [3] was 14 and the CC50 at 120 h [1] was > 64 µM. For the same compound, the pIC50 (Trypanosoma cruzi) was 5.59 and the CC50 at 72 h [2] was 47.3 µM.
For Cc1csc(-c2nn([C@@H]3O[C@H](CO)[C@@H](O)[C@H]3O)c3ncnc(N)c23)c1, the pIC50 (Leishmania infantum) was < 4.19, the selectivity ratio [3] was > 2 and the CC50 at 120 h [1] was > 64 µM. The pIC50 (Trypanosoma cruzi) was 4.49 and the CC50 at 72 h [2] was > 64 µM.
For Nc1ncnc2c1c(-c1cccs1)nn2[C@@H]1O[C@H](CO)[C@@H](O)[C@H]1O, the pIC50 (Leishmania infantum) was < 4.19, the selectivity ratio [3] was 3 and the CC50 at 120 h [1] was > 64 µM. For the same compound, the pIC50 (Trypanosoma cruzi) was 4.98 and the CC50 at 72 h [2] was 32 µM.
With O=c1[nH]cnc2c1c(Br)nn2[C@@H]1O[C@H](CO)[C@@H](O)[C@H]1O the pIC50 (Leishmania infantum) was < 4.19, the CC50 at 120 h [1] was > 64 µM and the pIC50 (Trypanosoma cruzi) was < 4.19. For the same compound, the CC50 at 72 h [2] was > 64 µM.
For CC(C)(C)c1ccc(-c2nn([C@@H]3O[C@H](CO)[C@@H](O)[C@H]3O)c3ncnc(N)c23)cc1, the pIC50 (Leishmania infantum) was < 4.19, the CC50 at 120 h [1] was > 64 µM and the pIC50 (Trypanosoma cruzi) was < 4.19. For the same compound, the CC50 at 72 h [2] was > 64 µM.
With Nc1ncnc2c1c(C1CC1)nn2[C@@H]1O[C@H](CO)[C@@H](O)[C@H]1O the pIC50 (Leishmania infantum) was < 4.19, the CC50 at 120 h [1] was > 64 µM and the pIC50 (Trypanosoma cruzi) was < 4.19. For the same compound, the CC50 at 72 h [2] was > 64 µM.
With Nc1ncnc2c1c(C(=O)N1CCCC1)nn2[C@@H]1O[C@H](CO)[C@@H](O)[C@H]1O the pIC50 (Leishmania infantum) was < 4.19, the CC50 at 120 h [1] was > 64 µM and the pIC50 (Trypanosoma cruzi) was < 4.19. The CC50 at 72 h [2] was > 64 µM.
With Nc1ncnc2c1c(Br)nn2[C@@H]1O[C@H](CO)C[C@H]1O the pIC50 (Leishmania infantum) was < 4.19, the CC50 at 120 h [1] was > 64 µM and the pIC50 (Trypanosoma cruzi) was 4.41. It also gave a CC50 at 72 h [2] of 2.2 µM.
In the case of Nc1ncnc2c1c(Br)nn2[C@H]1C[C@H](O)[C@@H](CO)O1, the pIC50 (Leishmania infantum) was < 4.19, the CC50 at 120 h [1] was > 64 µM and the pIC50 (Trypanosoma cruzi) was 4.27. The CC50 at 72 h [2] was 24.9 µM.
For Nc1ncnc2c1cnn2[C@@H]1O[C@H](CO)C[C@H]1O, the pIC50 (Leishmania infantum) was < 4.19, the CC50 at 120 h [1] was > 64 µM and the pIC50 (Trypanosoma cruzi) was < 4.19. The CC50 at 72 h [2] was > 64 µM.
In the case of N#Cc1cc(-c2nn([C@@H]3O[C@H](CO)[C@@H](O)[C@H]3O)c3ncnc(N)c23)ccc1Cl, the pIC50 (Leishmania infantum) was < 4.19, the CC50 at 120 h [1] was > 64 µM and the pIC50 (Trypanosoma cruzi) was < 4.19. For the same compound, the CC50 at 72 h [2] was > 64 µM.
For O=c1[nH]cnc2c1cnn2[C@@H]1O[C@H](CO)[C@@H](F)[C@H]1O, the pIC50 (Leishmania infantum) was < 4.19, the CC50 at 120 h [1] was > 64 µM and the pIC50 (Trypanosoma cruzi) was < 4.19. For the same compound, the CC50 at 72 h [2] was > 64 µM.
In the case of O=c1[nH]cnc2c1cnn2[C@@H]1O[C@H](CO)C[C@H]1O, the pIC50 (Leishmania infantum) was < 4.19, the CC50 at 120 h [1] was > 64 µM and the pIC50 (Trypanosoma cruzi) was < 4.19. The CC50 at 72 h [2] was > 64 µM.
With CCc1nn([C@@H]2O[C@H](CO)[C@@H](O)[C@H]2O)c2ncnc(N)c12 the pIC50 (Leishmania infantum) was < 4.19, the CC50 at 120 h [1] was > 64 µM and the pIC50 (Trypanosoma cruzi) was < 4.19. For the same compound, the CC50 at 72 h [2] was > 64 µM.
With O=c1[nH]cnc2c1c(Br)nn2[C@@H]1O[C@H](CO)C[C@H]1O the pIC50 (Leishmania infantum) was < 4.19, the CC50 at 120 h [1] was > 64 µM and the pIC50 (Trypanosoma cruzi) was < 4.19. For the same compound, the CC50 at 72 h [2] was > 64 µM.
With Nc1ncnc2c1cnn2[C@H]1C[C@H](O)[C@@H](CO)O1 the pIC50 (Leishmania infantum) was < 4.19, the CC50 at 120 h [1] was > 64 µM and the pIC50 (Trypanosoma cruzi) was < 4.19. For the same compound, the CC50 at 72 h [2] was > 64 µM.
